# Assay results as given in ChEMBL document CHEMBL4330056, “Synthesis and Cytotoxic and Antiviral Profiling of Pyrrolo- and Furo-Fused 7-Deazapurine Ribonucleosides” (J Med Chem, 2018).
# The source made the active and inactive calls. No cut-off for these calls is given here.
# Tests used:
# [1] = test system: Hepatitis C virus; experiment: Antiviral activity against Hepatitis C virus genotype 2a infected in human Huh-luc replicon cells after 3 days by luciferase assay; assay type: functional, organism-based, Hepacivirus hominis; conditions: subtype 2a, 72 h
# [2] = test system: CCRF-CEM; experiment: Inhibition of mitosis in human CCRF-CEM cells assessed Ser10 H3 phosphorylation positive cells at IC50 concentration after 24 hrs by flow cytometry relative to total cell population (reference value: 1.36%); assay type: functional; set-up: scale not given: the % may be the effect or the level left
# [3] = test system: CCRF-CEM; experiment: Inhibition of RNA synthesis in human CCRF-CEM cells assessed as RNA synthesis level at IC50 concentration after 24 hrs by BrU incorporation assay (reference value: 49.89%); assay type: functional; set-up: scale not given: the % may be the effect or the level left
# [4] = Cytotoxicity against human Hep2 cells assessed as reduction in cell viability after 3 days by CellTiter-Glo assay; assay type: cell-based; conditions: HEp-2 cells
# [5] = test system: CCRF-CEM; experiment: Inhibition of DNA synthesis in human CCRF-CEM cells assessed as DNA synthesis level at 5 times IC50 concentration after 24 hrs by BrdU incorporation assay (reference value: 43.39%); assay type: functional; set-up: scale not given: the % may be the effect or the level left
# [6] = test system: CCRF-CEM; experiment: Induction of cell cycle arrest in human CCRF-CEM cells assessed as accumulation at S phase at 5 times IC50 concentration after 24 hrs by propidium iodide-staining based flow cytometry (reference value: 41.08%); assay type: functional
# [7] = target: T1, Adenosine kinase (Homo sapiens, UniProt P55263); experiment: Inhibition of recombinant human ADK using [3H]-adenosine as substrate after 20 mins by TLC scanner-based analysis relative to control
# T1 sequence (P55263 whole entry): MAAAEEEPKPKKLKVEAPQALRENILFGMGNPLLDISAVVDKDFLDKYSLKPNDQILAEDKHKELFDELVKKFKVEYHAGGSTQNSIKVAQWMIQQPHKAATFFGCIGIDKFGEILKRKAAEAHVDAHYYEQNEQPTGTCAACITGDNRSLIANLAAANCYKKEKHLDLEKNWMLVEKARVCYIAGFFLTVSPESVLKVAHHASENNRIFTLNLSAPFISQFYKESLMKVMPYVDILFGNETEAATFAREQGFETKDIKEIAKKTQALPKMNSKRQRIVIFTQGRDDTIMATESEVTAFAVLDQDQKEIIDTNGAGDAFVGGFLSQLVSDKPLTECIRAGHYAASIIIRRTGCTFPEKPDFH
# Summary of the method: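 ADK inhibition: 50 μM adenosine substrate with 10 μM test compound and 97 ng enzyme, 20 min at 37 °C.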
# [8] = test system: HL-60; experiment: Antiproliferative activity against human HL60 cells after 72 hrs by XTT assay; assay type: functional, cell-based; conditions: HL-60, 72 h
# [9] = test system: K562; experiment: Antiproliferative activity against human K562 cells after 3 days by MTS assay; assay type: functional, cell-based; conditions: K562, 72 h
# [10] = test system: CCRF-CEM; experiment: Induction of cell cycle arrest in human CCRF-CEM cells assessed as accumulation at G0/G1 phase at 5 times IC50 concentration after 24 hrs by propidium iodide-staining based flow cytometry (reference value: 39.70%); assay type: functional
# [11] = test system: Hepatitis C virus; experiment: Antiviral activity against Hepatitis C virus genotype 1b infected in human Huh-luc replicon cells after 3 days by luciferase assay; assay type: functional, organism-based, Hepacivirus hominis; conditions: subtype 1b, 72 h
# [12] = test system: CCRF-CEM; experiment: Inhibition of RNA synthesis in human CCRF-CEM cells assessed as RNA synthesis level at 5 times IC50 concentration after 24 hrs by BrU incorporation assay (reference value: 49.89%); assay type: functional; set-up: scale not given: the % may be the effect or the level left
# [13] = test system: Influenza A virus; experiment: Antiviral activity against Influenza A virus (A/Mexico/4108/2009(H1N1)) infected in MDCK cells assessed as inhibited virus-induced cytopathic effect incubated for 2 days by XTT assay; assay type: functional, organism-based
# [14] = test system: CCRF-CEM; experiment: Induction of cell cycle arrest in human CCRF-CEM cells assessed as accumulation at subG1 phase at IC50 concentration after 24 hrs by propidium iodide-staining based flow cytometry (reference value: 3.45%); assay type: functional
# [15] = test system: HCT-116; experiment: Antiproliferative activity against p53 gene knocked out human HCT116 cells after 3 days by MTS assay; assay type: functional, cell-based; conditions: HCT-116, 72 h
# [16] = test system: MRC5; experiment: Antiproliferative activity against human MRC5 cells after 3 days by MTS assay; conditions: MRC5, 72 h
# [17] = test system: Coxsackievirus B3; experiment: Antiviral activity against Human coxsackie B3 Nancy infected in human HeLa cells assessed as inhibited virus-induced cytopathic effect incubated for 2 days by XTT assay; assay type: functional, organism-based
# [18] = test system: Human alphaherpesvirus 1; experiment: Antiviral activity against human herpesvirus 1 HF infected in African green monkey Vero cells assessed as inhibited virus-induced cytopathic effect incubated for 3 days by XTT assay; assay type: functional, organism-based
# [19] = test system: CCRF-CEM; experiment: Induction of cell cycle arrest in human CCRF-CEM cells assessed as accumulation at S phase at IC50 concentration after 24 hrs by propidium iodide-staining based flow cytometry (reference value: 41.08%); assay type: functional
# [20] = test system: A549; experiment: Antiproliferative activity against human A549 cells after 3 days by MTS assay; assay type: functional, cell-based; conditions: A549, 72 h
# [21] = test system: U2OS; experiment: Antiproliferative activity against human U2OS cells after 3 days by MTS assay; assay type: functional, cell-based; conditions: 72 h
# [22] = test system: dengue virus type 2; experiment: Antiviral activity against Dengue virus 2 Thailand/16681/84 infected in African green monkey Vero cells assessed as inhibition of virus replication incubated for 3 days by fluorescence microscopy; assay type: functional, organism-based
# [23] = test system: CCRF-CEM; experiment: Inhibition of DNA synthesis in human CCRF-CEM cells assessed as DNA synthesis level at IC50 concentration after 24 hrs by BrdU incorporation assay (reference value: 43.39%); assay type: functional; set-up: scale not given: the % may be the effect or the level left
# [24] = test system: HepG2; experiment: Antiproliferative activity against human HepG2 cells after 72 hrs by XTT assay; assay type: functional, cell-based; conditions: HepG2, 72 h
# [25] = target: T1, Adenosine kinase; experiment: Substrate activity at recombinant human ADK assessed as compound phosphorylation at 50 uM after 20 mins in presence of [3H]-adenosine by UPLC; assay type: ADME
# [26] = test system: CCRF-CEM; experiment: Induction of cell cycle arrest in human CCRF-CEM cells assessed as accumulation at subG1 phase at 5 times IC50 concentration after 24 hrs by propidium iodide-staining based flow cytometry (reference value: 3.45%); assay type: functional
# [27] = Antiproliferative activity against human K562-TAX cells after 3 days by MTS assay; assay type: functional, cell-based; conditions: 72 h
# [28] = test system: CCRF-CEM; experiment: Induction of cell cycle arrest in human CCRF-CEM cells assessed as accumulation at G0/G1 phase at IC50 concentration after 24 hrs by propidium iodide-staining based flow cytometry (reference value: 39.70%); assay type: functional
# [29] = test system: HeLa S3; experiment: Antiproliferative activity against human HeLaS3 cells after 72 hrs by XTT assay; assay type: functional, cell-based; conditions: HeLa S3, 72 h
# [30] = test system: CCRF-CEM; experiment: Antiproliferative activity against human CCRF-CEM cells after 3 days by MTS assay; assay type: functional, cell-based; conditions: 72 h
# [31] = test system: CCRF-CEM; experiment: Inhibition of mitosis in human CCRF-CEM cells assessed Ser10 H3 phosphorylation positive cells at 5 times IC50 concentration after 24 hrs by flow cytometry relative to total cell population (reference value: 1.36%); assay type: functional; set-up: scale not given: the % may be the effect or the level left
# [32] = test system: HCT-116; experiment: Antiproliferative activity against human HCT116 cells after 3 days by MTS assay; assay type: functional, cell-based; conditions: HCT-116, 72 h
# [33] = Antiproliferative activity against human CEM-DNR-bulk cells after 3 days by MTS assay; conditions: 72 h
# [34] = test system: Human orthopneumovirus; experiment: Antiviral activity against Human respiratory syncytial virus A2 infected in Hep2 cells assessed as reduction in virus-induced cytopathic effect incubated for 4 days by CellTiter-Glo viability reagent based assay; assay type: functional, organism-based
# [35] = test system: CCRF-CEM; experiment: Induction of cell cycle arrest in human CCRF-CEM cells assessed as accumulation at G2/M phase at 5 times IC50 concentration after 24 hrs by propidium iodide-staining based flow cytometry (reference value: 19.22%); assay type: functional
# [36] = test system: CCRF-CEM; experiment: Induction of cell cycle arrest in human CCRF-CEM cells assessed as accumulation at G2/M phase at IC50 concentration after 24 hrs by propidium iodide-staining based flow cytometry (reference value: 19.22%); assay type: functional
# [37] = test system: BJ; experiment: Antiproliferative activity against human BJ cells after 3 days by MTS assay; conditions: 72 h
# [38] = Chemical stability of the compound assessed as compound remaining after 15 mins relative to control; assay type: physicochemical; conditions: read-out: Stability
# [39] = Stability in human plasma assessed as compound remaining at 3.3 umol/L after 15 mins by RF-MS analysis relative to control; assay type: ADME, cell-free; conditions: read-out: Stability
# [40] = Stability in human plasma assessed as compound remaining at 3.3 umol/L after 120 mins by RF-MS analysis relative to control; assay type: ADME, cell-free; conditions: read-out: Stability
# [41] = Effective permeability of the compound at 20 umol/L by PAMPA; assay type: ADME; conditions: 20 µM
# [42] = Chemical stability of the compound assessed as compound remaining after 30 mins relative to control; assay type: physicochemical; conditions: read-out: Stability
# [43] = Mitochondrial toxicity in human OCI-AML2 cells assessed as reduction in oxidative phosphorylation-based viability after 72 hrs by CellTiterGlo assay; assay type: cell-based
# Summary of the method: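 OCI-AML2 leukemia cells, which rely on mitochondrial OXPHOS, treated for 3 days in a survival assay; IC50 reported.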
# [44] = Chemical stability of the compound assessed as compound remaining after 120 mins relative to control; assay type: physicochemical; conditions: read-out: Stability
# [45] = Protein binding in human plasma; assay type: ADME, cell-free; conditions: read-out: PPB (converted)
# [46] = Metabolic stability in human liver microsomes assessed as compound remaining at 5 umol/L after 15 mins relative to control; assay type: ADME, Microsome; conditions: read-out: Stability
# Summary of the method: (§1)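 Human microsomal fraction; percent compound remaining over time.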
# [47] = Chemical stability of the compound assessed as compound remaining after 60 mins relative to control; assay type: physicochemical; conditions: read-out: Stability
# [48] = Stability in human plasma assessed as compound remaining at 3.3 umol/L after 30 mins by RF-MS analysis relative to control; assay type: ADME, cell-free; conditions: read-out: Stability
# [49] = Stability in human plasma assessed as compound remaining at 3.3 umol/L after 60 mins by RF-MS analysis relative to control; assay type: ADME, cell-free; conditions: read-out: Stability
# [50] = Metabolic stability in human liver microsomes assessed as compound remaining at 5 umol/L after 60 mins relative to control; assay type: ADME, Microsome; conditions: read-out: Stability; summary of the method: as §1
# [51] = Metabolic stability in human liver microsomes assessed as compound remaining at 5 umol/L after 30 mins relative to control; assay type: ADME, Microsome; conditions: read-out: Stability; summary of the method: as §1
compound,measurement,setting,value
COc1ncnc2c1c1c(ccn1C)n2[C@@H]1O[C@H](CO)[C@@H](O)[C@H]1O,EC50,[1],0.28 µM
same,Activity,[2],1.48%
same,Activity,[3],31.19%
same,CC50 at 72 h,[4],> 44.4 µM
same,Activity,[5],12.29%
same,Activity,[6],36.98%
same,IC50,[7],> 10 µM
same,IC50,[8],1.44 µM
same,IC50,[9],0.51 µM
same,Activity,[10],47.62%
same,EC50,[11],0.09 µM
same,Activity,[12],28.3%
same,Activity,[13],inactive
same,Activity,[14],3.68%
same,IC50,[15],0.62 µM
same,IC50,[16],50 µM
same,Activity,[17],inactive
same,Activity,[18],inactive
same,Activity,[19],45.08%
same,IC50,[20],> 50 µM
same,IC50,[21],1.3 µM
same,Activity,[22],inactive
same,Activity,[23],31.44%
same,IC50,[24],2.59 µM
same,Activity,[25],47%
same,Activity,[26],13.86%
same,IC50,[27],> 50 µM
same,Activity,[28],37.73%
same,IC50,[29],1.53 µM
same,IC50,[30],0.44 µM
same,Activity,[31],1.5%
same,IC50,[32],0.36 µM
same,IC50,[33],> 50 µM
same,Activity,[34],inactive
same,Activity,[35],15.4%
same,Activity,[36],17.2%
same,IC50,[37],4.5 µM
CSc1ncnc2c1c1c(ccn1C)n2[C@@H]1O[C@H](CO)[C@@H](O)[C@H]1O,EC50,[1],0.13 µM
same,Activity,[2],0.33%
same,remaining at 0.25 h,[38],100%
same,"remaining at 0.25 h, 3.3 µM",[39],100%
same,"remaining at 2 h, 3.3 µM",[40],98%
same,log(permeability),[41],-5.69
same,remaining at 0.5 h,[42],99%
same,Activity,[3],21.43%
same,IC50 at 72 h,[43],0.16 µM
same,CC50 at 72 h,[4],> 44.4 µM
same,Activity,[5],7.8%
same,Activity,[6],42.94%
same,remaining at 2 h,[44],97%
same,fraction unbound,[45],0.11
same,IC50,[7],> 10 µM
same,IC50,[8],0.58 µM
same,IC50,[9],0.39 µM
same,Activity,[10],40.55%
same,"remaining at 0.25 h, 5 µM",[46],99%
same,EC50,[11],0.04 µM
same,Activity,[12],3.56%
same,Activity,[13],inactive
same,Activity,[14],5.61%
same,IC50,[15],0.38 µM
same,IC50,[16],> 50 µM
same,Activity,[17],inactive
same,Activity,[18],inactive
same,Activity,[19],56.36%
same,IC50,[20],> 50 µM
same,IC50,[21],1.41 µM
same,Activity,[22],inactive
same,Activity,[23],30.41%
same,remaining at 1 h,[47],98%
same,IC50,[24],1.53 µM
same,"remaining at 0.5 h, 3.3 µM",[48],99%
same,Activity,[25],33%
same,"remaining at 1 h, 3.3 µM",[49],98%
same,Activity,[26],12.67%
same,IC50,[27],50 µM
same,"remaining at 1 h, 5 µM",[50],97%
same,Activity,[28],26.28%
same,IC50,[29],1.36 µM
same,IC50,[30],0.34 µM
same,Activity,[31],1.49%
same,IC50,[32],0.3 µM
same,IC50,[33],> 50 µM
same,Activity,[34],inactive
same,Activity,[35],16.52%
same,"remaining at 0.5 h, 5 µM",[51],99%
same,Activity,[36],17.36%
same,IC50,[37],5.16 µM
